We go through 21 compounds from ChEMBL document CHEMBL1177778, “One-pot multicomponent synthesis and anti-microbial evaluation of 2'-(indol-3-yl)-2-oxospiro(indoline-3,4'-pyran) derivatives” (2010).

Common to all, as to format: functional
Holding throughout (conditions): for zone of inhibition at 100 µg/mL: read-out: DIZ

In one assay the test system is Staphylococcus aureus. Description: Antimicrobial activity against Staphylococcus aureus at 100 ug/ml after 24 to 48 hrs by disk diffusion method. Put shortly:
(§1)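 Disc diffusion (cup plate) screen. Organism suspensions were applied to plates and incubated at 36 °C for 24–48 h in a sufficiently humid chamber, after which the zone of inhibition was read. Compounds were dissolved in DMSO as a stock solution and serially diluted to test solutions of 25, 50, 75, 100 and 150 µg/ml.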
Background: A growth-free zone around the sample is the usual read-out of agar diffusion tests.

The subject of assay [1] is Staphylococcus epidermidis. Nature of the assay: Antimicrobial activity against Staphylococcus epidermidis at 100 ug/ml after 24 to 48 hrs by disk diffusion method. Put shortly: as §1
The test system of the next assay is Bacillus subtilis. Description: Antimicrobial activity against Bacillus subtilis at 100 ug/ml after 24 to 48 hrs by disk diffusion method. The method, boiled down:
as §1

Another assay concerns Aspergillus niger. Description: Antimicrobial activity against Aspergillus niger at 100 ug/ml after 24 to 48 hrs by disk diffusion method. The method, boiled down: as §1

Regarding `CN1C(=O)[C@]2(C(C#N)=C(N)OC(c3c[nH]c4ccccc34)=C2C#N)c2ccccc21`, the zone of inhibition at 100 µg/mL in the assay with Staphylococcus aureus was found to be 27 mm; in assay [1], 28 mm; in the assay with Bacillus subtilis it was 26 mm; with Aspergillus niger, 27 mm.

Turning to `CCOC(=O)C1=C(N)OC(c2c[nH]c3ccccc23)=C(C#N)[C@@]12C(=O)N(Cc1ccccc1)c1ccccc12`, the zone of inhibition at 100 µg/mL in the assay on Staphylococcus aureus came to 16 mm; in assay [1], 15 mm; in the assay on Bacillus subtilis, 14 mm; in the assay with Aspergillus niger, 24 mm.

`CCOC(=O)C1=C(N)OC(c2c[nH]c3ccccc23)=C(C#N)[C@@]12C(=O)c1cccc3cccc2c13`: the zone of inhibition at 100 µg/mL in the assay with Staphylococcus aureus turned out to be 20 mm; in assay [1], 18 mm; in the assay on Bacillus subtilis, 17 mm; in the assay with Aspergillus niger, 27 mm.

For the compound `CCOC(=O)C1=C(N)OC(c2c[nH]c3ccccc23)=C(C#N)[C@@]12C(=O)Nc1ccccc12`, the zone of inhibition at 100 µg/mL in the assay on Staphylococcus aureus is 18 mm; in assay [1], 18 mm; in the assay with Bacillus subtilis it was 19 mm; in the assay with Aspergillus niger, 23 mm.

`O=C(N[C@H](CO)[C@H](O)c1ccc([N+](=O)[O-])cc1)C(Cl)Cl` [CHLORAMPHENICOL]: the zone of inhibition at 100 µg/mL in the assay with Staphylococcus aureus was 29 mm; in assay [1], 31 mm; with Bacillus subtilis, 32 mm; in the assay on Aspergillus niger it was 25 mm.

On to `CCOC(=O)C1=C(N)OC(c2c(C)[nH]c3ccccc23)=C(C#N)[C@@]12C(=O)c1cccc3cccc2c13`, for which the zone of inhibition at 100 µg/mL is 20 mm with Staphylococcus aureus, 16 mm in assay [1], 18 mm with Bacillus subtilis and 26 mm in the assay on Aspergillus niger.

Regarding `CCOC(=O)C1=C(N)OC(c2c[nH]c3ccccc23)=C(C#N)[C@@]12C(=O)N(C)c1ccccc12`, the zone of inhibition at 100 µg/mL worked out at 18 mm with Staphylococcus aureus, 14 mm in assay [1], 13 mm with Bacillus subtilis and 23 mm in the assay with Aspergillus niger.

In turn, NYSTATIN came in with an inhibition zone (IZ) in the assay with Aspergillus niger of 28 mm.

Regarding `C=CCN1C(=O)[C@@]2(C(C#N)=C(c3c[nH]c4ccccc34)OC(N)=C2C(=O)OCC)c2ccccc21`, the zone of inhibition at 100 µg/mL in the assay on Staphylococcus aureus came to 18 mm; in assay [1] it was 13 mm; in the assay with Bacillus subtilis, 14 mm; with Aspergillus niger, 21 mm.

For `N#CC1=C(N)OC(c2c[nH]c3ccccc23)=C(C#N)[C@@]12C(=O)c1cccc3cccc2c13`, the zone of inhibition at 100 µg/mL with Staphylococcus aureus was found to be 38 mm; in assay [1], 39 mm; in the assay with Bacillus subtilis, 40 mm; with Aspergillus niger it was 29 mm.

With `N#CC1=C(N)OC(c2c[nH]c3ccccc23)=C(C#N)[C@@]12C(=O)N(Cc1ccccc1)c1ccccc12`, the zone of inhibition at 100 µg/mL in the assay on Staphylococcus aureus was 29 mm; in assay [1] it was 31 mm; in the assay with Bacillus subtilis, 30 mm; with Aspergillus niger it was 24 mm.

Consider GENTAMICIN SULFATE, for which the inhibition zone (IZ) in the assay on Staphylococcus aureus was determined as 26 mm; in assay [1], 28 mm; in the assay with Bacillus subtilis, 30 mm; in the assay on Aspergillus niger, 28 mm.

Take `C#CCN1C(=O)[C@@]2(C(C#N)=C(c3c[nH]c4ccccc34)OC(N)=C2C(=O)OCC)c2ccccc21`: the zone of inhibition at 100 µg/mL in the assay on Staphylococcus aureus stood at 16 mm; in assay [1], 16 mm; with Bacillus subtilis, 17 mm; in the assay with Aspergillus niger, 25 mm.

Consider `Cc1[nH]c2ccccc2c1C1=C(C#N)[C@@]2(C(=O)c3cccc4cccc2c34)C(C#N)=C(N)O1`, for which the zone of inhibition at 100 µg/mL came to 20 mm with Staphylococcus aureus, 16 mm in assay [1], 19 mm in the assay with Bacillus subtilis and 26 mm with Aspergillus niger.

For `CCOC(=O)CN1C(=O)[C@]2(C(C#N)=C(N)OC(c3c[nH]c4ccccc34)=C2C#N)c2ccccc21`, the zone of inhibition at 100 µg/mL in the assay with Staphylococcus aureus was found to be 24 mm; in assay [1] it was 25 mm; with Bacillus subtilis it was 26 mm; with Aspergillus niger, 25 mm.

As for `CCCCN1C(=O)[C@@]2(C(C#N)=C(c3c[nH]c4ccccc34)OC(N)=C2C(=O)OCC)c2ccccc21`, the zone of inhibition at 100 µg/mL with Staphylococcus aureus was 16 mm; in assay [1] it was 14 mm; in the assay with Bacillus subtilis it was 17 mm; in the assay on Aspergillus niger, 27 mm.

On to `CCOC(=O)CN1C(=O)[C@@]2(C(C#N)=C(c3c[nH]c4ccccc34)OC(N)=C2C(=O)OCC)c2ccccc21`, for which the zone of inhibition at 100 µg/mL in the assay on Staphylococcus aureus is 14 mm; in assay [1], 10 mm; with Bacillus subtilis it was 12 mm; in the assay on Aspergillus niger, 21 mm.

Regarding `CCOC(=O)C1=C(N)OC(c2cn(C)c3ccccc23)=C(C#N)[C@@]12C(=O)c1cccc3cccc2c13`, the zone of inhibition at 100 µg/mL is 19 mm with Staphylococcus aureus, 18 mm in assay [1], 18 mm in the assay on Bacillus subtilis and 22 mm in the assay with Aspergillus niger.

As for `Cn1cc(C2=C(C#N)[C@@]3(C(=O)c4cccc5cccc3c45)C(C#N)=C(N)O2)c2ccccc21`, the zone of inhibition at 100 µg/mL with Staphylococcus aureus is 39 mm; in assay [1], 38 mm; with Bacillus subtilis, 36 mm; with Aspergillus niger it was 28 mm.

For the compound `N#CC1=C(N)OC(c2c[nH]c3ccccc23)=C(C#N)[C@@]12C(=O)Nc1ccccc12`, the zone of inhibition at 100 µg/mL came to 29 mm in the assay on Staphylococcus aureus, 30 mm in assay [1], 28 mm in the assay on Bacillus subtilis and 28 mm with Aspergillus niger.

Regarding `C#CCN1C(=O)[C@]2(C(C#N)=C(N)OC(c3c[nH]c4ccccc34)=C2C#N)c2ccccc21`, the zone of inhibition at 100 µg/mL in the assay with Staphylococcus aureus was determined as 18 mm; in assay [1], 19 mm; with Bacillus subtilis, 20 mm; with Aspergillus niger it was 25 mm.
